Screening data deposited in PubChem BioAssay by several laboratories.
In the library only some 2% were active in any assay of this set; here they are far more common.
HCV core dimer: HCV core protein dimerization inhibition. TR-FRET GST/Flag-core106 dimerization, 1536-well. inhibition, % at 5 µM. hit rate 0.33% among 300,000;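 active = inhibition above the mean of all tested compounds plus 3 SD, set per screening campaign, cut at about 45% in these data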
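Assay system: Tagged HCV core106 pair (GST and Flag) | Buffer or medium: KF-containing HEPES buffer, pH 7.45, DTT, CHAPS, BSA | Also added: Eu donor and XL665 acceptor anti-tag antibodies | Dosing: One concentration, 5 µM, in 0.5% DMSO | Timing: 4 h at 22.5 °C | Technique: TR-FRET 671 and 617 nm emission | Repeats: Singlicate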
PABP polyA inh: PABP-poly(A) binding inhibition; hit rate 1% among 290,000; P11940; inhibition, % at 35 µM; PABP-poly(A) RNA binding, fluorescence polarization;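 note: calls also rest on retests at 20 µM and on dose response follow-up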
eIF4H FP inh: inhibitors of RNA binding by human eIF4H | inhibition, % at 35 µM | hit rate 0.94% among 290,000 | eIF4H fluorescence polarization binding assay;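 note: calls also rest on retests at 20 µM and on dose response follow-up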
FID counter: displaces DNA intercalator in HCV helicase counter-screen; inhibition, % at 7.9 µM; hit rate 0.17% among 290,000; DNA fluorescent intercalator displacement, fluorescence; AID 1845; in the data active = inhibition above about 37%;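 note: 0% = vehicle and 100% = reference compound; higher means more ethidium bromide displaced from hairpin DNA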
PABP1 MLLE inh: inhibitors of microRNA-mediated deadenylation, human PABP1 MLLE binding; inhibition, % at 20 µM; P11940; hit rate 0.36% among 360,000; AID 588489; GST-MLLE / FITC-PAM2 fluorescence polarization; in the data active = inhibition above about 35%, passing the limit was not always enough;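 note: plate controls were DMSO wells with GST-MLLE for no effect and wells lacking GST-MLLE protein for full effect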
HCV NS3 hel inh: HCV NS3 helicase inhibition; NS3 helicase DNA unwinding, Cy5 molecular beacon fluorescence; inhibition, % at 10.9 µM; hit rate 0.56% among 290,000; AID 1800;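 active = inhibition above the mean of all tested compounds plus 3 SD, set per campaign, cut at about 35% in these data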;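 note: 0% = DMSO wells and 100% = thioflavine S control wells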
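Compound dosing – single dose, 10.9 µM nominal final, DMSO 0.8% final · System – NS3 helicase fragment of HCV · Buffer or medium – MOPS pH 6.5, MgCl2, DTT, Tween20, BSA · Signal – Cy5 beacon fluorescence read at start and 1 h · Also added – annealed dual-labelled DNA beacon duplex, ATP-started · Schedule – 1 h at 25 °C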
* = called active by the depositor; ? = inconclusive; . = no result given; + = active, no number. Unless noted, the rule behind the calls is not given here.

SMILES	HCV core dimer	PABP polyA inh	eIF4H FP inh	FID counter	PABP1 MLLE inh	HCV NS3 hel inh
CCn1nc([N+](=O)[O-])c2c(-c3nc4ccccc4o3)c(N)n(CCCOC)c2c1=O	3	52*	70*	-8	11	1
CC1(C(=O)Nc2ccccc2)Cc2c(-c3cccc(C(F)(F)F)c3)ccnc2O1 (centres undefined)	.	.	.	.	-10	.
O=C(O)CN1C(=O)/C(=C\c2cc([N+](=O)[O-])ccc2OCc2ccccc2Cl)SC1=S	19	71*	45*	11	23	7
NC(=NCCCCCCN=C(N)/N=C(\N)Nc1ccc(Cl)cc1)/N=C(\N)Nc1ccc(Cl)cc1	-16	14	12	59*	-4	-58
CCCCNC(=O)CSc1nc(O)c(Cc2ccc(OC)cc2)c(=O)[nH]1	2	7	-9	-5	0	4
O=C(N/N=C/c1cc(Br)cc(Br)c1O)c1ccncc1	-12	-1	?	-7	.	14
Cc1ccc(/C=C2/Sc3ccc(C(=O)N4CCN(C)CC4)cc3NC2=O)cc1	-4	42*	88	15	46*	-80
COc1ccc2nc(SCC(=O)N3CCN(c4ccccc4F)CC3)c(C#N)cc2c1	.	.	.	-6	.	1
COc1cc(/C=C2\SC(N)=NC2=O)ccc1O	.	-11	-10	-3	-33	-6
CNC(=O)COC(=O)c1c2c(nc3ccccc13)CCC2	21	34	66*	-3	-19	1
O=C(O)O	.	118	0.6*	-2	.	0
CCOC(=O)c1c(/N=C/c2cccc([N+](=O)[O-])c2O)sc(C)c1C	7	-11	21	-10	51*	15
Cc1cc(=O)oc2cc(NC(=O)C(CCCN=C(N)N)NC(=O)OCc3ccccc3)ccc12 (centres undefined)	.	-1	1	41*	-2	-49
CC(C)(C(=O)N1CCC1(C)C(=O)NS(=O)(=O)c1cccc(C#N)c1)c1ccccc1 (centres undefined)	.	.	.	.	-4	.
O=C(NN=Cc1cc(Cl)ccc1[N+](=O)[O-])c1cccc2ccccc12	.	.	.	.	2	.
CN(CCOc1ccccc1)CC(=O)Nc1cccc(C#N)c1	2	0	-12	-6	10	0
Cc1ccc(S(=O)(=O)N2CCCNCC2)cc1	-18	-5	-5	-3	18	7
CC1(C(=O)Nc2cccc(NS(C)(=O)=O)c2)Cc2c(-c3ccc(C(N)=O)cc3)ccnc2O1 (centres undefined)	.	.	.	.	2	.
Nc1ncnc2c1ncn2[C@@H]1O[C@H](C(=O)Nc2ccc(C(=O)N3CCCCC3)cc2)[C@@H](O)[C@H]1O	.	.	.	.	-12	.
COc1ccc(/C=C/C(=O)NC(=S)NNC(=O)c2cccs2)cc1	8	64	5.9*	-9	-29	7
CCOC(=O)c1ccc(NC(=O)c2ncn3c2C(=O)N[C@H](C)C3)cc1	.	.	.	.	-4	.
COc1cc2ncnc(NCCCN3CCOCC3)c2cc1OC	-4	14	14	76*	4	30
CCOC(=O)CSc1nc(C)cc(=O)[nH]1	0	-4	-2	2	23	-3
CCOC(=O)c1cnc2c(ccc3ccccc32)c1NCCO	-4	3	-8	-5	3	0
N#CCSc1nnc(CNc2ccc(F)cc2)o1	-1	53*	111*	-4	48*	16
SMILES	HCV core dimer	PABP polyA inh	eIF4H FP inh	FID counter	PABP1 MLLE inh	HCV NS3 hel inh
CCCn1c(=N)n(CC(O)c2ccc(C)cc2)c2ccccc21 (centres undefined)	-1	-4	3	7	-6	-27
Cc1cccc(NC(=O)CN(CC2CCCO2)C(=O)c2cc3ccccc3o2)c1C (centres undefined)	.	.	.	.	-6	.
O=C(COc1ccc2ccc(=O)oc2c1)Nc1cccc(S(=O)(=O)N2CCCCC2)c1	.	.	.	.	4	.
Cc1c(C(=O)NCc2ccccc2C(F)(F)F)sc(=O)n1Cc1ccccc1C#N	.	.	.	.	-11	.
Cc1noc(NS(=O)(=O)c2ccc(NC(=O)NC(C)(C(F)(F)F)C(F)(F)F)cc2)c1C	10	1	-8	-11	-9	12
COc1ccc(C2NC3=C(CCCC3)C(C#N)(C#N)C2(C#N)C#N)cc1 (centres undefined)	15	?	?	-9	.	14
Cc1cc2cc(CNC(=O)c3ccco3)ccc2n1C	24	33*	53*	.	37	.
Cc1c(Br)c([N+](=O)[O-])nn1CC(=O)Nc1ccc2nc3n(c(=O)c2c1)CCCC3	9	6	-1	64*	-10	2
COc1ccccc1/C=C(/C(=O)OCC(=O)NCc1ccccc1)c1ccccc1	-2	7	-13	-30	-2	-10
O=C(Cc1ccc(F)cc1)c1ccc(O)cc1O	1	88*	75*	-3	21	3
O=C(O/N=C1\C(=O)N(c2ccccc2)c2ccccc21)C1CC1	6	81	+	-9	-2	9
Cc1ccc(C(=O)N/C(=C\c2ccc(-c3cccc([N+](=O)[O-])c3)o2)C(=O)NCCCN2CCOCC2)cc1	-30	4	-3	44*	9	-18
CCOC(=O)C1(CC2CC2)CCN(Cc2cc(Cl)c(O)c(OC)c2)CC1	-5	0	2	4	2	2
Cc1ccc(Cl)cc1N1C(=O)CC(Sc2ncccn2)C1=O (centres undefined)	-11	-6	-4	-4	42*	0
C(=N\Nc1nc(-c2ccccc2)cs1)/c1ccco1	-8	4	-2	-8	17	34
Cc1[nH]c(C)c(S(=O)(=O)N(C)Cc2ccccc2)c1C(=O)N1CCCC1	-9	-6	-8	-7	-4	2
CCOc1ccc2nc(NCCNC(=S)NCCCN(C)C)c(C#N)cc2c1	3	41	26	42*	-11	-19
CCOc1cccc(=O)c2c(C)oc(C)c12	-2	21	-1	-6	44*	-3
COc1ccc(N2C3=C(CC4=C2CCCC4=O)C(=O)CCC3)cc1	39	+	105*	-3	79*	28
Cc1nc2ncccn2c1-c1csc(NCc2ccco2)n1	4	15*	73	-3	25	3
Nc1[nH]nc2nc3ccccc3cc12	-13	4	9	-5	-11	2
COc1cccc(/C=C2\SC(=S)N(CCCC(=O)Nc3cc(C)on3)C2=O)c1	18	18*	?	-6	-66	1
CCCCCC(=O)NNC(=S)NC(=O)c1ccc([N+](=O)[O-])cc1	4	4	62	-5	39*	7
COc1ccc(-c2cc(-c3cccs3)c(C#N)c(SCC(=O)NCc3ccco3)n2)cc1	20	12	55*	-20	8	14
CCNC(=O)C1CCCN(C(=O)c2cccc(C(F)(F)F)c2)CC1 (centres undefined)	.	.	.	.	9	.
Cc1ccc(C(=O)N/C(=C\c2ccc(-c3ccccc3[N+](=O)[O-])o2)C(=O)NCCCN2CCOCC2)cc1	-7	82*	98*	6	24	-76
CSc1nc(N)cc(=O)[nH]1	-5	+	61	-8	11	-1
O=C1C(Cl)=C(NC(=O)c2ccccc2)C(=O)C(Cl)=C1NC(=O)c1ccccc1	1	25	0	8	57*	5
CN(C)Cc1ccccc1CNC(=O)c1cccc(S(=O)(=O)Nc2ccc3c(c2)OCO3)c1	.	.	.	.	-20	.
O=C1NC(c2ccc(Br)cc2)Nc2sc3c(c21)CCC3 (centres undefined)	11	66*	103*	-3	-4	-11
